# Laboratory results reported in ChEMBL document CHEMBL2417486, “Exploring natural product chemistry and biology with multicomponent reactions. 5. Discovery of a novel tubulin-targeting scaffold derived from the rigidin family of marine alkaloids” (J Med Chem, 2013).
# Activity calls are given as the source filed them. The calls are words filed in the database; no cut-off is given here.
# Legend:
# HeLa [1] = assay: Cell cycle arrest in human HeLa cells assessed as accumulation at G2/M phase at 1 uM after 32 hrs using Vybrant Orange staining by flow cytometry relative to control; assay type: functional, cell-based
# How it was run: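 HeLa cells at 70–80% confluence were seeded at 2 × 10^5 per well in DMEM/10% FBS with penicillin G and streptomycin, left to adhere overnight, then treated at 1 µM for 32 h (0.1% DMSO control). Washed, trypsinized, stained 30 min at 37 °C with 10 µM Vybrant Orange in medium, then analysed by flow cytometry for DNA content.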
# MCF7 = assay: Growth inhibition of human MCF7 cells after 48 hrs by MTT assay; assay type: functional; settings: MCF7, 48 h
# How it was run: (§1)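 Cells seeded at 4 × 10^3 per well, grown 24 h, then treated 48 h at 0.004–100 µM from 100 or 25 mM DMSO stocks. Controls were 0.1% DMSO and phenyl arsine oxide. MTT (5 mg/mL) added for 2 h, formazan dissolved in DMSO, A490 read. […] HeLa/MCF-7 in DMEM, MES-SA lines in RPMI-1640, all with 10% FBS.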
# HeLa [2] = assay: Growth inhibition of human HeLa cells after 48 hrs by MTT assay; assay type: functional; how it was run: as §1
# UMSCC22B = assay: Growth inhibition of human UM-SCC-22B cells after 48 hrs by MTT assay; assay type: functional
# [3] = Growth inhibition of human UM-SCC-10B cells after 48 hrs by MTT assay; assay type: functional
# [4] = Growth inhibition of human UM-SCC-22A cells after 48 hrs by MTT assay; assay type: functional
# [5] = Growth inhibition of human UM-SCC-10A cells after 48 hrs by MTT assay; assay type: functional; settings: UMSCC-10A
# B16-F10 = assay: Growth inhibition of mouse B16F10 cells after 48 hrs by MTT assay; assay type: functional; settings: B16-F10, 48 h
# A549 = assay: Growth inhibition of human A549 cells after 48 hrs by MTT assay; assay type: functional; settings: A549, 48 h
# SK-MEL-28 = assay: Growth inhibition of human SK-MEL-28 cells after 48 hrs by MTT assay; assay type: functional; settings: SK-MEL-28, 48 h
# [6] = Growth inhibition of human U373 cells after 48 hrs by MTT assay; assay type: functional, U-373MG ATCC; settings: U373 MG
# [7] = Growth inhibition of human Hs683 cells after 48 hrs by MTT assay; assay type: functional; settings: Hs 683, 48 h
# [8] = Aqueous solubility of the compound by spectrophotometric analysis; assay type: physicochemical
# How it was run: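 Compound dispersed in ultrapure water at >0.5 mg/mL; supernatant centrifuged repeatedly until no pellet remained, then diluted 1:2 (solution:DMSO). Concentration read from absorbance at peak 335–336 nm against a calibration line made in 1:2 water/DMSO, and corrected for the DMSO dilution.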
# [9] = biological target: T1, Tubulin beta (Homo sapiens) (UniProt P68371+Q9H4B7+Q13509+P04350+Q3ZCM7+P07437+Q13885+Q9BVA1+Q9BUF5+A6NNZ2); assay: Inhibition of [3H] radiolabelled colchicine binding to tubulin beta (unknown origin) at 5 uM by DEAE-cellulose filter method; assay type: protein assay
# [10] = Inhibition of bovine brain tubulin polymerization preincubated for 15 mins followed by GTP addition measured after 20 mins by turbidimetric analysis; set-up: species or system Bos taurus
# How it was run: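 Bovine brain tubulin at 10 µM (1.0 mg/mL) in 0.8 M monosodium glutamate (pH 6.6 in 2 M stock) was preincubated with varying compound concentrations for 15 min at 30 °C, then cooled to 0 °C. After addition of 0.4 mM GTP, samples were warmed to 30 °C and assembly followed by turbidity at 350 nm.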
# HeLa [11] = assay: Antimitotic activity in human HeLa cells assessed as effect on spindle length at 1 to 10 nM after 3 hrs by Hoechst 33342 staining based inverted microscopic analysis; assay type: functional, cell-based
# How it was run: (§2)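 HeLa cells grown in EMEM with 10% FBS, sodium pyruvate and sodium bicarbonate; treated 3 h with compound (DMSO stock prediluted in medium) or 0.1% DMSO carrier. Fixed in methanol at -20°C for 30 min, blocked in 3% BSA/PBS 1 h, mouse anti-tubulin plus rabbit anti-pericentrin overnight at 4 °C, Alexafluor secondaries, Hoechst 33342 for DNA; epifluorescence imaging with Apotome.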
# [12] = Growth inhibition of human doxorubicin-resistant MES-SA/Dx5 cells after 48 hrs by MTT assay; assay type: functional; settings: MES-SA/Dx5, 48 h
# How it was run: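 Cells seeded at 4 × 10^3 per well, grown 24 h, then treated 48 h at 0.004–100 µM from 100 or 25 mM DMSO stocks. Controls were 0.1% DMSO and phenyl arsine oxide. MTT (5 mg/mL) added for 2 h, formazan dissolved in DMSO, A490 read.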
# [13] = Growth inhibition of human MES-SA cells after 48 hrs by MTT assay; assay type: functional; how it was run: as §1
# HeLa [14] = assay: Antimitotic activity in human HeLa cells assessed as disruption of mitotic microtubule organization at 10 to 100 nM after 3 hrs by Hoechst 33342 staining based inverted microscopic analysis; assay type: functional, cell-based; how it was run: as §2
# HeLa [15] = assay: Antimitotic activity in human HeLa cells assessed as disruption of interphase microtubule organization at 10 to 100 nM after 3 hrs by Hoechst 33342 staining based inverted microscopic analysis; assay type: functional, cell-based; how it was run: as §2
# HeLa [16] = assay: Antimitotic activity in human HeLa cells assessed as mitotic microtubule organization at 1 to 10 nM after 3 hrs by Hoechst 33342 staining based inverted microscopic analysis; assay type: functional, cell-based; how it was run: as §2
# HeLa [17] = assay: Antimitotic activity in human HeLa cells assessed as interphase microtubule organization at 1 to 10 nM after 3 hrs by Hoechst 33342 staining based inverted microscopic analysis; assay type: functional, cell-based; how it was run: as §2
# [18] = biological target: T1, Tubulin beta (Homo sapiens); assay: Inhibition of [3H] radiolabelled colchicine binding to tubulin beta (unknown origin) at 1 uM by DEAE-cellulose filter method; assay type: protein assay
Compound,Activity (HeLa [1]),GI50 (MCF7) [nM],GI50 (HeLa [2]) [nM],GI50 (UMSCC22B) [nM],GI50 [3] [nM],GI50 [4] [nM],GI50 [5] [nM],GI50 (B16-F10) [nM],GI50 (A549) [nM],GI50 (SK-MEL-28) [nM],GI50 [6] [nM],GI50 [7] [nM],solubility [8] [µM],inhibition [9] [%],IC50 [10] [nM],Activity (HeLa [11]),GI50 [12] [nM],GI50 [13] [nM],Activity (HeLa [14]),Activity (HeLa [15]),further results
O=C(c1ccccc1)c1[nH]c2[nH]cnc(=O)c2c1-c1cncc(Br)c1,Active,87,80,20,130,120,90,40,20,20,30,20,30,–,–,–,–,–,–,–,–
O=C(c1ccccc1)c1[nH]c2[nH]cnc(=O)c2c1-c1cc(Br)cc(Br)c1,Active,95,95,20,100,110,90,50,30,20,30,20,40,71,1600,inactive,394,81,Active,Active,Activity (HeLa [16]): inactive; Activity (HeLa [17]): inactive
O=C(c1ccccc1)c1[nH]c2[nH]cnc(=O)c2c1-c1ccccc1,–,40,35,–,–,–,–,20,10,< 10,< 10,10,10,88,1200,inactive,70,30,Active,Active,inhibition [18]: 58%; Activity (HeLa [16]): inactive; Activity (HeLa [17]): inactive
